{"data": "Experimental data gathered from unrelated publications", "target": "Serine/threonine-protein kinase BRSK1 (BRSK1, Homo sapiens, UniProt Q8TDC3)", "One construct used (Q8TDC3 1-778)": "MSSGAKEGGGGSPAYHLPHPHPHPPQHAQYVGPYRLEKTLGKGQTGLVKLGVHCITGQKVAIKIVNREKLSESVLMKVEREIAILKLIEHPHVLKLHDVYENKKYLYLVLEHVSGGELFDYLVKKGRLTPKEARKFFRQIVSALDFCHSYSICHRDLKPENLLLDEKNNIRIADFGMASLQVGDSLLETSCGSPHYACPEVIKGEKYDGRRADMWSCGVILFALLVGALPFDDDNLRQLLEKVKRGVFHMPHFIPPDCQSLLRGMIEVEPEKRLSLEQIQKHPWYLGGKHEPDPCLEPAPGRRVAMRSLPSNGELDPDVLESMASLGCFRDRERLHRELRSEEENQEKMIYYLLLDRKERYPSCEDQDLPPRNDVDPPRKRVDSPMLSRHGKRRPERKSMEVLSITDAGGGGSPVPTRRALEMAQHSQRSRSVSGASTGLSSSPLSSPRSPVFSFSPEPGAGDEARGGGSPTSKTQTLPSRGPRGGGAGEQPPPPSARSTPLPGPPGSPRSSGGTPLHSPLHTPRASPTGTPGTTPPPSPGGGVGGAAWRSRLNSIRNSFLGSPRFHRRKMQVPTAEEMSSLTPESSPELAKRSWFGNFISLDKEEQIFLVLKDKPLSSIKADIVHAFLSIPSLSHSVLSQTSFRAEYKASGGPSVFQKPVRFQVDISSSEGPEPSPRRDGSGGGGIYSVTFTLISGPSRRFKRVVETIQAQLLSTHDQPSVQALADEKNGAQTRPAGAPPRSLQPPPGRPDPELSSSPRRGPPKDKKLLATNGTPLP", "note": "Compare with care: the assays were run in different laboratories."}
{"Compound": "O=C(Nc1c[nH]nc1C(=O)NC1CCNCC1)c1cc(F)cc(F)c1", "test": "binding, competition with immobilised ligand", "setting": "1 µM", "remaining binding [%]": 89}
{"Compound": "O=C(NCCCN1CCOCC1)c1ccc(Nc2ncc(Cl)c(-c3ccc(Cl)s3)n2)cc1", "test": "binding, competition with immobilised ligand", "setting": "1 µM", "remaining binding [%]": 75}
{"Compound": "CC1CCCN1c1nccc(-c2cnn3ncccc23)n1 (stereo not shown)", "test": "binding", "setting": "1 µM", "remaining binding [%]": 95}
{"Compound": "CNC(=O)[C@@H]1CC[C@@H](n2c(-c3ccc4cnccc4c3)nc3ccc(C(=O)NCc4cccc(C(N)=O)c4)cc32)C1", "test": "binding, competition with immobilised ligand", "setting": "1 µM", "remaining binding [%]": 100}
{"Compound": "c1cncc(-c2cccc(Nc3nccc(NC4CCCCC4)n3)c2)c1", "test": "binding, competition with immobilised ligand", "setting": "10 µM", "remaining binding [%]": 84}
{"Compound": "O=C(NCCCN1CCOCC1)c1ccc(Nc2nccc(-c3cc4ccccc4s3)n2)cc1", "test": "binding, competition with immobilised ligand", "setting": "1 µM", "remaining binding [%]": 70}
{"Compound": "CC(C)CC(=O)N1CCc2nc(-c3ccc(Br)cc3)nc(N(C)Cc3ccccc3)c2C1", "test": "cell-free assay, competition with immobilised ligand", "setting": "0.1 µM", "remaining binding [%]": 100}
{"Compound": "FC(F)(F)Oc1cccc(-c2cnc3ccc(-c4ccncc4)nn23)c1", "test": "cell-free assay, competition with immobilised ligand", "setting": "5 µM", "remaining binding [%]": 85}
{"Compound": "COc1cc(-c2cn(C3CCc4ccccc4N(CC(F)(F)F)C3=O)nn2)ccc1-n1ccc(C)n1 (stereo not shown)", "test": "cell-free assay, competition with immobilised ligand", "setting": "1 µM", "remaining binding [%]": 81}
{"Compound": "CN(C)c1nccc(-c2cnn3ncccc23)n1", "test": "binding", "setting": "1 µM", "remaining binding [%]": 100}
{"Compound": "C=CC(=O)N1CCC(C(=O)NCC(=O)N2CCN(c3nc(-c4cnc(N)nc4C(F)F)nc(N4CCOCC4)n3)CC2)CC1", "test": "binding, competition with immobilised ligand", "setting": "1 µM", "remaining binding [%]": 100}
{"Compound": "Cc1c(NC(=O)c2cc(C(N)=O)nc3cc(F)ccc23)c(C(F)(F)F)nn1Cc1ccc(C#N)cc1", "test": "cell-free assay, competition with immobilised ligand", "setting": "1 µM", "remaining binding [%]": 100}
{"Compound": "Cc1cnc(Nc2ccc(C(=O)N3CCC(N4CCCC4)CC3)cc2)nc1-c1cc2ccccc2s1", "test": "binding, competition with immobilised ligand", "setting": "1 µM", "remaining binding [%]": 100}
{"Compound": "CO[C@@H](C)c1c(Nc2ccc([C@@H](N(C)C(=O)C3CCS(=O)(=O)CC3)C(F)(F)F)cc2)cnc2cc(Cl)nn12", "test": "cell-free assay, competition with immobilised ligand", "setting": "1 µM", "remaining binding [%]": 93}
{"Compound": "C[C@@H]1CCN(c2nccc(-c3cnn4ncccc34)n2)C1", "test": "binding", "setting": "1 µM", "remaining binding [%]": 93}
{"Compound": "N#CC1(c2ccccn2)CCN(Cc2cc(C(=O)N3CCCC3)c(=O)n3ccccc23)CC1", "test": "cell-free assay, competition with immobilised ligand", "setting": "1 µM", "remaining binding [%]": 87}
{"Compound": "Cc1cnn2ncc(-c3ccnc(N(C)C)n3)c2c1", "test": "binding", "setting": "1 µM", "remaining binding [%]": 81}
{"Compound": "CCN1CCN(Cc2ccc(C(=O)Nc3ccc(C)c(Oc4ccc5c(c4)CC(=O)N5)c3)cc2C(F)(F)F)CC1", "test": "binding, competition with immobilised ligand", "setting": "1 µM", "remaining binding [%]": 94}
{"Compound": "c1cnn2ncc(-c3ccnc(N4CCC45COC5)n3)c2c1", "test": "binding", "setting": "1 µM", "remaining binding [%]": 82}
{"Compound": "CC(=O)c1c(NS(C)(=O)=O)c2cc(-c3ccc(Cl)cc3)c(-c3ccc(Cl)cc3Cl)nc2n(C)c1=O", "test": "cell-free assay, competition with immobilised ligand", "setting": "1 µM", "remaining binding [%]": 99}
{"Compound": "CN(C)c1nccc(-c2cnc3ncccn23)n1", "test": "binding", "setting": "1 µM", "remaining binding [%]": 100}
{"Compound": "COc1ccc2c(c1)O[C@H](c1ccc(OC)c(OC)c1)C[C@@H]2NC(=O)C1(c2ccc3c(c2)OC(F)(F)O3)CC1", "test": "cell-free assay, competition with immobilised ligand", "setting": "1 µM", "remaining binding [%]": 100}
